Test results published in ChEMBL document CHEMBL1139352, “Synthesis and evaluation of novel inhibitors of Pim-1 and Pim-2 protein kinases” (J Med Chem, 2009).

Legend:
Mus musculus [1] = assay: Toxicity in Swiss Webster mouse assessed as amylase level at 3 mg/kg, ip daily for 7 days measured after 7 days; assay type: organism-based; design: dose 3 mg/kg, route intraperitoneal; conditions: in vivo, 168 h
Mus musculus [2] = assay: Toxicity in Swiss Webster mouse assessed as K+ level at 3 mg/kg, ip daily for 7 days measured after 7 days; assay type: organism-based; design: dose 3 mg/kg, route intraperitoneal; conditions: in vivo, 168 h
[3] = molecular target: Insulin-like growth factor 1 receptor (Homo sapiens) (UniProt P08069); assay: Inhibition of IGF1R at 5 uM
[4] = molecular target: Serine/threonine-protein kinase D2 (Homo sapiens) (UniProt Q9BZL6); assay: Inhibition of PKD2 at 5 uM
[5] = molecular target: Insulin receptor (Homo sapiens) (UniProt P06213); assay: Inhibition of INSR at 5 uM
Mus musculus [6] = assay: Toxicity in Swiss Webster mouse assessed as albumin level at 3 mg/kg, ip daily for 7 days measured after 7 days; assay type: organism-based; design: dose 3 mg/kg, route intraperitoneal; conditions: in vivo, 168 h
[7] = molecular target: Mitogen-activated protein kinase 3 (Homo sapiens) (UniProt P27361); assay: Inhibition of Erk1 at 5 uM
[8] = molecular target: Mitogen-activated protein kinase 1 (Homo sapiens) (UniProt P28482); assay: Inhibition of Erk2 at 5 uM
[9] = molecular target: Hepatocyte growth factor receptor (Homo sapiens) (UniProt P08581); assay: Inhibition of MET at 5 uM
Mus musculus [10] = assay: Toxicity in Swiss-Webster mouse at 100 mg/kg, ip daily for 5 days; assay type: organism-based; design: dose 100 mg/kg, route intraperitoneal; conditions: in vivo, 120 h
Mus musculus [11] = assay: Toxicity in Swiss Webster mouse assessed as hemoglobin level at 50 mg/kg, ip daily for 7 days measured after 7 days; assay type: organism-based; design: dose 50 mg/kg, route intraperitoneal; conditions: in vivo, 168 h
[12] = molecular target: Vascular endothelial growth factor receptor 2 (Homo sapiens) (UniProt P35968); assay: Inhibition of KDR at 5 uM
[13] = molecular target: Calcium/calmodulin-dependent protein kinase type IV (Homo sapiens) (UniProt Q16566); assay: Inhibition of CAMK4 at 5 uM
Mus musculus [14] = assay: Toxicity in Swiss Webster mouse assessed as white blood cell count at 10 mg/kg, ip daily for 7 days measured after 7 days; assay type: organism-based; design: dose 10 mg/kg, route intraperitoneal; conditions: in vivo, 168 h
Procedure, shortened: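 Six-week-old female Swiss Webster mice (about 25 g) received intraperitoneal injections daily for 7 days. Doses were 3, 10 or 50 mg/kg, with a vehicle group (30% PEG-400, 5% Tween-80, 65% DMSO). Values are reported as ranges per group.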

[15] = molecular target: RAF proto-oncogene serine/threonine-protein kinase (Homo sapiens) (UniProt P04049); assay: Inhibition of c-Raf at 5 uM
[16] = molecular target: Proto-oncogene tyrosine-protein kinase Src (Homo sapiens) (UniProt P12931); assay: Inhibition of SRC at 5 uM
[17] = molecular target: 3-phosphoinositide-dependent protein kinase 1 (PDPK1) (Homo sapiens) (UniProt O15530); assay: Inhibition of PDK1 at 5 uM
Mus musculus [18] = assay: Toxicity in Swiss Webster mouse assessed as Na+ level at 10 mg/kg, ip daily for 7 days measured after 7 days; assay type: organism-based; design: dose 10 mg/kg, route intraperitoneal; conditions: in vivo, 168 h
[19] = molecular target: Aurora kinase A (Homo sapiens) (UniProt O14965); assay: Inhibition of AurA at 5 uM
Mus musculus [20] = assay: Toxicity in Swiss Webster mouse assessed as amylase level at 50 mg/kg, ip daily for 7 days measured after 7 days; assay type: organism-based; design: dose 50 mg/kg, route intraperitoneal; conditions: in vivo, 168 h
[21] = molecular target: Serine/threonine-protein kinase 3 (Homo sapiens) (UniProt Q13188); assay: Inhibition of MST2 at 5 uM
Mus musculus [22] = assay: Toxicity in Swiss-Webster mouse at 50 mg/kg, ip daily for 5 days; assay type: organism-based; design: dose 50 mg/kg, route intraperitoneal; conditions: in vivo, 120 h
[23] = molecular target: Tyrosine-protein kinase Lyn (Homo sapiens) (UniProt P07948); assay: Inhibition of LYN at 5 uM
Mus musculus [24] = assay: Toxicity in Swiss Webster mouse assessed as alkaline phosphatase level at 3 mg/kg, ip daily for 7 days measured after 7 days; assay type: organism-based; design: dose 3 mg/kg, route intraperitoneal; conditions: in vivo, 168 h
[25] = molecular target: Tyrosine-protein kinase SYK (Homo sapiens) (UniProt P43405); assay: Inhibition of SYK at 5 uM
[26] = molecular target: Fibroblast growth factor receptor 1 (Homo sapiens) (UniProt P11362); assay: Inhibition of FGFR1 at 5 uM
[27] = molecular target: MAP kinase-activated protein kinase 2 (Homo sapiens) (UniProt P49137); assay: Inhibition of MAPKAPK2 at 5 uM
Mus musculus [28] = assay: Toxicity in Swiss Webster mouse assessed as creatinine level at 3 mg/kg, ip daily for 7 days measured after 7 days; assay type: organism-based; design: dose 3 mg/kg, route intraperitoneal; conditions: in vivo, 168 h
[29] = molecular target: Ribosomal protein S6 kinase beta-1 (Homo sapiens) (UniProt P23443); assay: Inhibition of p70S6K at 5 uM
Mus musculus [30] = assay: Toxicity in Swiss Webster mouse assessed as glucose level at 10 mg/kg, ip daily for 7 days measured after 7 days; assay type: organism-based; design: dose 10 mg/kg, route intraperitoneal; conditions: in vivo, 168 h
Mus musculus [31] = assay: Toxicity in Swiss Webster mouse assessed as hemoglobin level at 3 mg/kg, ip daily for 7 days measured after 7 days; assay type: organism-based; design: dose 3 mg/kg, route intraperitoneal
Mus musculus [32] = assay: Toxicity in Swiss Webster mouse assessed as K+ level at 50 mg/kg, ip daily for 7 days measured after 7 days; assay type: organism-based; design: dose 50 mg/kg, route intraperitoneal; conditions: in vivo, 168 h
[33] = molecular target: 5'-AMP-activated protein kinase subunit beta-1 (Homo sapiens) (UniProt Q9Y478); assay: Inhibition of AMPK at 5 uM
[34] = system: Receptor-type tyrosine-protein kinase FLT3 (Homo sapiens), P36888 [D835Y]; assay: Inhibition of FLT3(D835Y) at 5 uM
[35] = molecular target: Protein kinase C beta type (Homo sapiens) (UniProt P05771); assay: Inhibition of PKCbeta2 at 5 uM
[36] = molecular target: Tyrosine-protein kinase JAK2 (Homo sapiens) (UniProt O60674); assay: Inhibition of JAK2 at 5 uM
[37] = molecular target: Tyrosine-protein kinase Lck (Homo sapiens) (UniProt P06239); assay: Inhibition of LCK at 5 uM
[38] = molecular target: Ribosomal protein S6 kinase alpha-1 (Homo sapiens) (UniProt Q15418); assay: Inhibition of RSK1 at 5 uM
Mus musculus [39] = assay: Toxicity in Swiss Webster mouse assessed as blood urea nitrogen level at 3 mg/kg, ip daily for 7 days measured after 7 days; assay type: organism-based; design: dose 3 mg/kg, route intraperitoneal; conditions: in vivo, 168 h
[40] = molecular target: Tyrosine-protein kinase Fyn (Homo sapiens) (UniProt P06241); assay: Inhibition of FYN at 5 uM
Mus musculus [41] = assay: Toxicity in Swiss Webster mouse assessed as creatinine level at 50 mg/kg, ip daily for 7 days measured after 7 days; assay type: organism-based; design: dose 50 mg/kg, route intraperitoneal; conditions: in vivo, 168 h
Mus musculus [42] = assay: Toxicity in Swiss Webster mouse assessed as alkaline phosphatase level at 10 mg/kg, ip daily for 7 days measured after 7 days; assay type: organism-based; design: dose 10 mg/kg, route intraperitoneal; conditions: in vivo, 168 h
Mus musculus [43] = assay: Toxicity in Swiss Webster mouse assessed as alanine aminotransferase level at 3 mg/kg, ip daily for 7 days measured after 7 days; assay type: organism-based; design: dose 3 mg/kg, route intraperitoneal; conditions: in vivo, 168 h
Mus musculus [44] = assay: Toxicity in Swiss Webster mouse assessed as granulocyte count at 3 mg/kg, ip daily for 7 days measured after 7 days; assay type: organism-based; design: dose 3 mg/kg, route intraperitoneal; conditions: in vivo, 168 h
[45] = molecular target: Mitogen-activated protein kinase 9 (Homo sapiens) (UniProt P45984); assay: Inhibition of JNK2 at 5 uM
[46] = molecular target: Serine/threonine-protein kinase PLK1 (Homo sapiens) (UniProt P53350); assay: Inhibition of PLK1 at 5 uM
Mus musculus [47] = assay: Toxicity in Swiss Webster mouse assessed as glucose level at 3 mg/kg, ip daily for 7 days measured after 7 days; assay type: organism-based; design: dose 3 mg/kg, route intraperitoneal; conditions: in vivo, 168 h

Serine/threonine-protein kinase PLK1 (Homo sapiens), sequence (P53350 whole entry): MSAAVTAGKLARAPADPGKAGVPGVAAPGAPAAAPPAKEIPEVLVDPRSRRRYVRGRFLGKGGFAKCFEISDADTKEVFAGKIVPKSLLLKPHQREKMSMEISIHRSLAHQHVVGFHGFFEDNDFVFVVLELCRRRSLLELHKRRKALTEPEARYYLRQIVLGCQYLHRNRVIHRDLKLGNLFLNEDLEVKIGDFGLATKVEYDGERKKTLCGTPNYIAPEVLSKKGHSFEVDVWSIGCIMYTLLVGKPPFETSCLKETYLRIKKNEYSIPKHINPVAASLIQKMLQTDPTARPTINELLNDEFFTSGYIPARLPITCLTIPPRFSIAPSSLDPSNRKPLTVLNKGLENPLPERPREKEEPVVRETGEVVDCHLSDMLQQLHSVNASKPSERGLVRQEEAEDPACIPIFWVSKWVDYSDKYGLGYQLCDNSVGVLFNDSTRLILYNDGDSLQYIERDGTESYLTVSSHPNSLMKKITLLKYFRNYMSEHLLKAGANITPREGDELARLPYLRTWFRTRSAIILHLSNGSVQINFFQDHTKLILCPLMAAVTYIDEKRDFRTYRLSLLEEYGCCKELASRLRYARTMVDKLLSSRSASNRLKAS
Mitogen-activated protein kinase 3 (Homo sapiens), sequence (P27361 whole entry): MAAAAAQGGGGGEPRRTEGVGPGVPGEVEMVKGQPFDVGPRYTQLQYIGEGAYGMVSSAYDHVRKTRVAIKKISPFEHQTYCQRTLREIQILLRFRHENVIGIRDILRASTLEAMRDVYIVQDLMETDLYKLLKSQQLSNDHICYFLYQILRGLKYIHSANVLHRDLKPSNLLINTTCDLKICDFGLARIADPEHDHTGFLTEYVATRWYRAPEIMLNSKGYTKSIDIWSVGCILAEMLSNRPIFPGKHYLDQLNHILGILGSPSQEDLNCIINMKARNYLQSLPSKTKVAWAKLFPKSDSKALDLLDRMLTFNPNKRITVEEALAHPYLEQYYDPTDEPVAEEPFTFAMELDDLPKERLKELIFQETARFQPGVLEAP
Tyrosine-protein kinase Lck (Homo sapiens), sequence (P06239 2-509 limits assumed): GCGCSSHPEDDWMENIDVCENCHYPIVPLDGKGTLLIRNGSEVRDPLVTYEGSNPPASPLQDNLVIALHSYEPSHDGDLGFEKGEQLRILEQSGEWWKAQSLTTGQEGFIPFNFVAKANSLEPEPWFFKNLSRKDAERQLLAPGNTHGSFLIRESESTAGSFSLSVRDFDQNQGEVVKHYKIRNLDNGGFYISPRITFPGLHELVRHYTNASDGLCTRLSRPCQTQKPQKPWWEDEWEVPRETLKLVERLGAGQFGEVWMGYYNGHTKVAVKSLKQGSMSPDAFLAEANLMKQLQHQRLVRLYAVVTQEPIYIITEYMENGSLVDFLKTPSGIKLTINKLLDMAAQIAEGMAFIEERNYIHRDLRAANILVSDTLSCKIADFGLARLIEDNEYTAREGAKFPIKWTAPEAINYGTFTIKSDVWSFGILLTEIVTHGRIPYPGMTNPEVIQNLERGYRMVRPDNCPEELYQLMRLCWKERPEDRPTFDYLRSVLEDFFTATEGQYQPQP
Insulin receptor (Homo sapiens), sequence (P06213 28-758 limits assumed): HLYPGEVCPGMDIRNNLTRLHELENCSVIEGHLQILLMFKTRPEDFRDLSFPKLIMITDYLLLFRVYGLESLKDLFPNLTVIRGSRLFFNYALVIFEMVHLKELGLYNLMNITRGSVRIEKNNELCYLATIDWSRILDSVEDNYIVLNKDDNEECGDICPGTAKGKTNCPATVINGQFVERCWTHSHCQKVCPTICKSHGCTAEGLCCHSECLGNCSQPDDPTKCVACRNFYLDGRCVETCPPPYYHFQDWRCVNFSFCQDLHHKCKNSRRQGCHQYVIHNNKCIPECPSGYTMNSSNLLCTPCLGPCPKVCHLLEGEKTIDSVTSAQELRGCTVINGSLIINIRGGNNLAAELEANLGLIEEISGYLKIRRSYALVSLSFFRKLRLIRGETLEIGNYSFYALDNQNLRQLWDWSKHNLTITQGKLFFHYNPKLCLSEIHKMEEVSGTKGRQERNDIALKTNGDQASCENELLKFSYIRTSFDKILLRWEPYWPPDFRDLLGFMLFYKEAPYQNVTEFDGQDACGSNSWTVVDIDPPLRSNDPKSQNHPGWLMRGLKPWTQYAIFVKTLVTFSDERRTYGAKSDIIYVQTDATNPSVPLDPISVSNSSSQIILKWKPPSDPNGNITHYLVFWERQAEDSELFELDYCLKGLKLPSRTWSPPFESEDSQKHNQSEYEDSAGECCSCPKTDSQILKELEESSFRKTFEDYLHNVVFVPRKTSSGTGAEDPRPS
Insulin receptor (Homo sapiens), sequence (P06213 763-1382 limits assumed): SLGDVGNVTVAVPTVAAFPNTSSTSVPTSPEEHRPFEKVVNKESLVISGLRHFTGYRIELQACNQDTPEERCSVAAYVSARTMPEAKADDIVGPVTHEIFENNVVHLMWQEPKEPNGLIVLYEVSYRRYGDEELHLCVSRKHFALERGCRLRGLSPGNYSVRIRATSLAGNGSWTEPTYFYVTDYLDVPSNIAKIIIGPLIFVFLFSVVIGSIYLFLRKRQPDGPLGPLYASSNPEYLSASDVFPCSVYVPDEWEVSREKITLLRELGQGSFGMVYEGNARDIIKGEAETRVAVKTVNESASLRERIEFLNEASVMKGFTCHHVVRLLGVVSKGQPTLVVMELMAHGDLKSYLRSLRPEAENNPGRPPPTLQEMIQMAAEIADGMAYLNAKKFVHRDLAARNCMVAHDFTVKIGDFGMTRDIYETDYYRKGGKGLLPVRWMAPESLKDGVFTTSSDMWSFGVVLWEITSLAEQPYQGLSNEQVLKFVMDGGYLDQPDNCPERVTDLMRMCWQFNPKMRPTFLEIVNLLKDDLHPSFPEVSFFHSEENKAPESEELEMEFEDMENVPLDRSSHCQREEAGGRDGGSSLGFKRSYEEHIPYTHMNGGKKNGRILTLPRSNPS
Serine/threonine-protein kinase 3 (Homo sapiens), sequence (Q13188 whole entry): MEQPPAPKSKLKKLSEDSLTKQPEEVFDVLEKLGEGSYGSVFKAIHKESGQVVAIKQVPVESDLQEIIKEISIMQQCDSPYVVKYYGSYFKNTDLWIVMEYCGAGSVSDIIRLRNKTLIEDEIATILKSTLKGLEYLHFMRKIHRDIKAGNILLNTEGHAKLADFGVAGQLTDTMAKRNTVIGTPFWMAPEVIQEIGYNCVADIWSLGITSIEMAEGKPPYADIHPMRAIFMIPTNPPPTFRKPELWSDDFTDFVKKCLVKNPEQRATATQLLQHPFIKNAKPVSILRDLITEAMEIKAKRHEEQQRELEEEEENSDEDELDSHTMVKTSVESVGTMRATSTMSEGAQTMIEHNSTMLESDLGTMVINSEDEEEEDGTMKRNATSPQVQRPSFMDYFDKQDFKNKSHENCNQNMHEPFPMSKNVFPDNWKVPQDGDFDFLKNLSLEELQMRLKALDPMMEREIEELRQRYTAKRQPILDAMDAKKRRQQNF
Mitogen-activated protein kinase 1 (Homo sapiens), sequence (P28482 whole entry): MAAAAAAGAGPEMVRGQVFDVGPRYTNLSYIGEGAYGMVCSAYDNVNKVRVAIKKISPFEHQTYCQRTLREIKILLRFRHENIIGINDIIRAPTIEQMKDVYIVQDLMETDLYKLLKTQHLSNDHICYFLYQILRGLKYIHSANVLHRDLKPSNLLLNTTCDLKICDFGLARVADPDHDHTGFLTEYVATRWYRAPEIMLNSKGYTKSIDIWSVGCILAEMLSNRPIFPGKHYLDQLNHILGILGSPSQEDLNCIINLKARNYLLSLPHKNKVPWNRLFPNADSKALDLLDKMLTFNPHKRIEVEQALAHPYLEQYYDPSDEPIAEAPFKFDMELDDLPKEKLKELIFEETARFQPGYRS
Tyrosine-protein kinase JAK2 (Homo sapiens), sequence (O60674 whole entry): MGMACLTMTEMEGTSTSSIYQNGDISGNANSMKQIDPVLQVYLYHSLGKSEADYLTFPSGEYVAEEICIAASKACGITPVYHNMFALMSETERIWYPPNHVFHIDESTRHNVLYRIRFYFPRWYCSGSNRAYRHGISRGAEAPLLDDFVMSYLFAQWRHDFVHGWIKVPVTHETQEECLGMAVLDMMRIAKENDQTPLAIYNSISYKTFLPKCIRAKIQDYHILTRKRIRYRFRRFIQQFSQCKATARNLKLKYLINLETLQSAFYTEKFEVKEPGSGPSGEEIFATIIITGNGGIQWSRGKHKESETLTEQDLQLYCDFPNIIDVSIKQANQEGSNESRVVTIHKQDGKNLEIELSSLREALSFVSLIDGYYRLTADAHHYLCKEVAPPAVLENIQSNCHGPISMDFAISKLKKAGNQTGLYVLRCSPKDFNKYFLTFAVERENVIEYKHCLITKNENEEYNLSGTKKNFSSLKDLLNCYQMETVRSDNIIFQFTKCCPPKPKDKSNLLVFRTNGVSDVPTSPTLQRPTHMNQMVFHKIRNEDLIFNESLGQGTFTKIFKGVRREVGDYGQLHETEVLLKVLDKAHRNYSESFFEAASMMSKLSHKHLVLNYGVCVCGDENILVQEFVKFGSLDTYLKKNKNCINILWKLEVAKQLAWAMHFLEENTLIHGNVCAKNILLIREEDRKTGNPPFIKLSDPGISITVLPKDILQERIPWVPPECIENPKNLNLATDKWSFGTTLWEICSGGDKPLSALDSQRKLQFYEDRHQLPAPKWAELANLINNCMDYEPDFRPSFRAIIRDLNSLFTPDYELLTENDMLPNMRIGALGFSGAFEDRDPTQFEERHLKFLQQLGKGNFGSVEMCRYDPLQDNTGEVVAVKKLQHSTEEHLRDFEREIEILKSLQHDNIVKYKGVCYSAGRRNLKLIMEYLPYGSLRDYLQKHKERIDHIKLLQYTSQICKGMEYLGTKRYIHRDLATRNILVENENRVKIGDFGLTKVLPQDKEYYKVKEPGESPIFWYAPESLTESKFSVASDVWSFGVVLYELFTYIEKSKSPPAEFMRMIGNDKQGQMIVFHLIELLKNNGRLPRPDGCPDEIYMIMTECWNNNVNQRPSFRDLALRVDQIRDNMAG

## CCCOc1ccc(/C=C2\SC(=O)NC2=O)cc1
Mus musculus [1]
  Activity: 878 U/L
Mus musculus [2]
  Activity: 7.3 mmol/L
[3]
  inhibition: -1%
[4]
  inhibition: -3%
[5]
  inhibition: 4%
Mus musculus [6]
  Activity: 3.3 g/dL
[7]
  inhibition: 1%
[8]
  inhibition: -1%
[9]
  inhibition: -6%
Mus musculus [10]
  Activity: Toxic
Mus musculus [11]
  Activity: 12.2 g/dL
[12]
  inhibition: -4%
[13]
  inhibition: -8%
Mus musculus [14]
  Activity: 4.95 ×10⁹ /L
[15]
  inhibition: -1%
[16]
  inhibition: 4%
[17]
  inhibition: 1%
Mus musculus [18]
  Activity: 144 mmol/L
[19]
  inhibition: 4%
Mus musculus [20]
  Activity: 760 U/L
[21]
  inhibition: 1%
Mus musculus [22]
  Activity: Non-toxic
[23]
  inhibition: 8%
Mus musculus [24]
  Activity: 85 U/L
[25]
  inhibition: -3%
[26]
  inhibition: 1%
[27]
  inhibition: 5%
Mus musculus [28]
  Activity: 0.2 mg/dL
[29]
  inhibition: 8%
Mus musculus [30]
  Activity: 87 mg/dL
Mus musculus [31]
  Activity: 12.8 g/dL
Mus musculus [32]
  Activity: 6.3 mmol/L
[33]
  inhibition: 7%
[34]
  inhibition: 9%
[35]
  inhibition: -1%
[36]
  inhibition: 18%
[37]
  inhibition: 3%
[38]
  inhibition: 5%
Mus musculus [39]
  Activity: 17 mg/dL
[40]
  inhibition: 0%
Mus musculus [41]
  Activity: 0.2 mg/dL
Mus musculus [42]
  Activity: 85 U/L
Mus musculus [43]
  Activity: 40 U/L
Mus musculus [44]
  Activity: 0.01 ×10⁹ /L
[45]
  inhibition: 14%
[46]
  inhibition: 9%
Mus musculus [47]
  Activity: 80 mg/dL
